Experimental data taken from ChEMBL document CHEMBL5030531, “Synthetic Glycolipids as Molecular Vaccine Adjuvants: Mechanism of Action in Human Cells and In Vivo Activity” (J Med Chem, 2021).
Active and inactive are the calls of the source. The calls are words filed in the database; no cut-off is given here.

Legend:
Macrophage [1] = assay: Induction of IL-1beta production in human THP-1 derived macrophages assessed as accumulation of IL-1beta precursor in cell lysates at 20 uM measured up to 18 hrs by ELISA; assay type: functional, subcellular; details: time hrs <=18
In short: (§1)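 Differentiated THP-1 macrophages treated with compound at 20 μM (S-LPS, R-LPS 100 ng/mL; MPLA 1 μg/mL) for 3, 6 and 18 h. IL-1β measured by ELISA in both cell lysates and supernatants; n = 3, one-way ANOVA versus untreated.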

Macrophage [2] = assay: Activation of TRIF dependent pathway in human THP-1 derived macrophages assessed as increase in RSAD2 expression measured after 6 hrs; assay type: tissue-based
In short: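 RSAD2 mRNA in differentiated THP-1 macrophages after compound at 10 μM, measured by RT-qPCR (annealing 60 °C) with β-actin housekeeping gene. Expressed as ΔΔCt fold change versus untreated cells; n = 3, Wilcoxon test.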

[3] = biological target: Myeloid differentiation primary response protein MyD88 (Homo sapiens) (UniProt Q99836); assay: Activation of MyD88 dependent pathway in human THP-1 derived macrophages assessed as increase in NF-kappaB p65 phosphorylation at 10 uM measured after 1 hr by immunoblotting analysis; assay type: tissue-based; details: Macrophage, filed as activator
In short: (§2)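 PMA-differentiated THP-1 macrophages treated with compound at 10 μM (S-LPS 100 ng/mL, MPLA 1 μg/mL as references) and harvested at set times. RIPA lysates with protease/phosphatase inhibitors separated by SDS-PAGE, transferred to PVDF and probed for phospho-p65 (Ser536) and phospho-p38 (Thr180/Tyr182) with β-actin as loading control. Detection by chemiluminescence, densitometry; representative of at least two experiments.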

HEK-Blue hTLR4 = assay: Activation of AP-1 in LPS-stimulated HEK-Blue hTLR4 cells assessed as increase in release of SEAP reporter protein level incubated for 18 hrs by QUANTI-blue assay; assay type: cell-based; details: Homo sapiens, filed as activator
In short: (§3)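 HEK-Blue hTLR4 cells (HEK293 with CD14, TLR4, MD-2 and NF-κB/AP-1-driven SEAP) in DMEM/10% FBS, seeded overnight (37 °C, 5% CO2), washed, then exposed to compound 0.1–25 μM in fresh medium for 18 h. SEAP in supernatant read with QUANTI-Blue substrate (0.5–4 h, RT) at OD 630 nm. Normalized to 100 ng/mL S. minnesota smooth LPS; mean percentage of three independent experiments.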

[4] = biological target: T1, Toll-like receptor 4/MD-2 (Homo sapiens) (UniProt O00206+Q9Y6Y9); assay: Binding affinity to NTA sensor chip immobilized recombinant human TLR4/MD2 assessed as association rate constant by surface plasmon resonance analysis; assay type: protein-complex assay; details: filed as agonist
In short: (§4)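 Recombinant human TLR4/MD2 complex (20 μg/mL in 10 mM sodium acetate pH 4.0) amine-coupled to NTA chip after NiCl2 and EDC/NHS activation, ethanolamine-blocked. Analytes sonicated 15 min and diluted in PBS-P+ with 5% DMSO, injected over the series 4.34–69.50 μM or 5.34–85.50 μM. Regeneration 50 mM NaOH. Kinetics fitted to 1:1 model after solvent correction.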

[5] = biological target: Toll-like receptor 4 (Homo sapiens) (UniProt O00206); assay: Activation of human TLR4 in IL-1beta stimulated HEK-Blue Null cells assessed as NF-kappaB activation at 0.1 to 25 uM incubated for 18 hrs by QUANTI- blue assay; assay type: tissue-based; details: dose 0.1-25 µM
In short: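 HEK-Blue Null cells, which carry the SEAP reporter but lack LPS receptors, were given compound (0.1–25 μM) for 18 h. SEAP was read by QUANTI-Blue at OD 630 nm and normalized to 100 ng/mL human IL-1β as positive control. Results are the mean percentage of three independent experiments.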

[6] = biological target: Toll-like receptor 2 (Homo sapiens) (UniProt O60603); assay: Agonist activity human TLR2 in PAM2CSK4 stimulated HEK-Blue hTLR2 cells at 0.1 to 25 uM incubated for 18 hrs by QUANTI-blue assay; assay type: cell-based; details: dose 0.1-25 µM
In short: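 HEK-Blue hTLR2 cells exposed 18 h to compound (0.1–25 μM); SEAP in supernatant by QUANTI-Blue at OD 630 nm. Values normalized to PAM2CSK4 (10 ng/mL, 18 h) and expressed as mean percentage of three independent experiments.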

[7] = Toxicity in C57BL/6 […] assessed as state of alertness at 10 ug observed daily for 7 days; details: mouse, in vivo, 168 h; dose 10 µg, time 7 day
In short: (§5)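 Six-week-old female C57BL/6 mice were injected subcutaneously in the flank with 10 μg adjuvant in 50 μL PBS. Mice were monitored and weighed daily for 7 days, with injection-site response and alertness noted. Group size is n = 3 per treatment in the methods and n = 4 in the figure legend.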

[8] = biological target: Nuclear factor NF-kappa-B complex (Homo sapiens) (UniProt Q00653+P19838+Q04206); assay: Activation of NF-kappaB in LPS-stimulated HEK-Blue hTLR4 cells assessed as increase in release of SEAP reporter protein level incubated for 18 hrs by QUANTI-blue assay; assay type: cell-based; details: filed as activator; in short: as §3
[9] = biological target: T1, Toll-like receptor 4/MD-2 (Homo sapiens); assay: Binding affinity to NTA sensor chip immobilized recombinant human TLR4/MD2 assessed as dissociation rate kinetics by surface plasmon resonance analysis; assay type: protein-complex assay; details: filed as agonist; in short: as §4
Mus musculus [10] = assay: Immuno-adjuvant activity in C57BL/6 mouse assessed as increase in levels of anti-ova total IgG in sera at 10 ug administered subcutaneously in presence of ovalbumin and measured 21 days post immunization by ELISA; assay type: functional, organism-based; details: dose 10.0 µg, time 21.0 day
In short: (§6)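 Female C57BL/6 mice (n = 8) given 50 μL s.c. in the flank of 500 μg endotoxin-depleted OVA mixed with 10 μg adjuvant in PBS. Booster on opposite flank day 22; OVA-only control group. Tail-vein sera taken days 21 and 41, serially diluted 1:100–1:12 800 and assayed by ELISA on OVA-coated plates (4 μg/mL). Detection with HRP anti-mouse IgG, TMB, A450.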

Macrophage [11] = assay: Activation of TRIF dependent pathway in human THP-1 derived macrophages assessed as increase in IFNbeta mRNA expression measured 2 hrs post treatment by real-time PCR
[12] = Toxicity in C57BL/6 […] assessed as effect on body weight at 10 ug measured daily for 7 days; details: mouse, in vivo, 168 h; dose 10 µg, time 7 day; in short: as §5
[13] = biological target: Toll-like receptor 4 (Homo sapiens) (UniProt O00206); assay: Antagonist activity at human TLR4 in LPS-stimulated HEK-Blue hTLR4 cells assessed as inhibition of LPS-induced SEAP production at 0.1 to 25 uM incubated for 18 hrs by QUANTI-blue assay; details: dose 0.1-25 µM
Mus musculus [14] = assay: Immuno-adjuvant activity in C57BL/6 mouse assessed as increase in levels of anti-ova total IgG in sera at 10 ug administered subcutaneously on day 1 and as booster dose on day 22 in presence of ovalbumin and […] by ELISA; assay type: functional, organism-based; details: dose 10.0 µg; in short: as §6
Macrophage [15] = assay: Induction of IL-1beta production in human THP-1 derived macrophages assessed as secretion of IL-1beta mature form in supernatant at 20 uM measured up to 18 hrs by ELISA; assay type: functional, tissue-based; details: time hrs <=18; in short: as §1
Macrophage [16] = assay: Activation of TRIF dependent pathway in human THP-1 derived macrophages assessed as increase in IRF3 phosphorylation at 10 uM measured up to 3 hrs by immunoblotting analysis; assay type: tissue-based; details: time hrs <=3
In short: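 Differentiated THP-1 macrophages exposed to compound at 10 μM, alongside S-LPS and R-LPS (100 ng/mL each) and MPLA (1 μg/mL), and collected over a time course. Lysates were immunoblotted for phospho-IRF3 (Ser386) with β-actin as loading control and detected by chemiluminescence.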

[17] = biological target: T1, Toll-like receptor 4/MD-2 (Homo sapiens); assay: Binding affinity to NTA sensor chip immobilized recombinant human TLR4/MD2 assessed as maximum response by surface plasmon resonance analysis; assay type: protein-complex assay; details: filed as agonist; in short: as §4
[18] = biological target: Myeloid differentiation primary response protein MyD88 (Homo sapiens) (UniProt Q99836); assay: Activation of MyD88 dependent pathway in human THP-1 derived macrophages assessed as increase in IL-1 beta secretion measured after 18 hrs by ELISA; details: Macrophage, filed as activator
In short: (§7)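 THP-1 cells differentiated with PMA 25 ng/mL for 72 h, then rested 24 h in fresh medium before stimulation with compound (range 0.1–1 to 10–25 μM) in RPMI/10% FBS for 18 h. S-LPS and MPLA used as references. TNFα, IL-1β, IL-6 in supernatants quantified by sandwich ELISA at 450 nm (570 nm correction).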

[19] = biological target: Myeloid differentiation primary response protein MyD88 (Homo sapiens) (UniProt Q99836); assay: Activation of MyD88 dependent pathway in human THP-1 derived macrophages assessed as increase in MAPK p38 phosphorylation at 10 uM measured after 1 hr by immunoblotting analysis; assay type: tissue-based; details: Macrophage, filed as activator; in short: as §2
[20] = Toxicity in C57BL/6 […] assessed as local response at injection site at 10 ug observed daily for 7 days; details: mouse, in vivo, 168 h; dose 10 µg, time 7 day; in short: as §5
[21] = biological target: Myeloid differentiation primary response protein MyD88 (Homo sapiens) (UniProt Q99836); assay: Activation of MyD88 dependent pathway in human THP-1 derived macrophages assessed as increase in IL-1 beta secretion at 10 to 25 uM measured after 18 hrs by ELISA; details: Macrophage, filed as activator, dose 10-25 µM; in short: as §7
[22] = biological target: NACHT, LRR and PYD domains-containing protein 3 (Homo sapiens) (UniProt Q96P20); assay: Activation of NLRP3 inflammasome in human THP-1 derived macrophages assessed as increase in IL-1beta maturation and release at 20 uM measured after 6 hrs by ELISA; assay type: tissue-based; details: Macrophage, filed as activator
In short: (§8)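 After 6 h of compound at 20 μM, differentiated THP-1 macrophage lysates were immunoblotted for pro-caspase-1 and pro-IL-1β. Methanol/chloroform-precipitated supernatants were probed for cleaved caspase-1 and cleaved IL-1β (Asp116), with chemiluminescent detection. Released IL-1β was also measured by ELISA.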

Macrophage [23] = assay: Inhibition of IL-1beta release in human THP-1 derived macrophages pretreated with NLRP3 inhibitor MCC950 for 1 hr followed by compound addition and measured after 6 hrs by ELISA and immunoblotting analysis; assay type: functional, tissue-based
In short: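 Differentiated THP-1 macrophages preincubated 1 h with MCC950 at 0.01, 0.1, 1 and 10 μM. Cells were then stimulated 6 h with compound at 20 μM or with S-LPS at 100 ng/mL. Secreted IL-1β measured by ELISA and by immunoblot of supernatants.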

Macrophage [24] = assay: Activation of TRIF dependent pathway in human THP-1 derived macrophages assessed as STAT1 phosphorylation at 10 uM pretreated with anti-IFNAR2 antibody for 1 hr followed by compound addition and measured after 3 hrs by immunoblotting analysis; details: filed as activator
[25] = biological target: NACHT, LRR and PYD domains-containing protein 3 (Homo sapiens) (UniProt Q96P20); assay: Activation of NLRP3 inflammasome in human THP-1 derived macrophages assessed as increase in caspase-1 cleavage at 20 uM by immunoblotting analysis; assay type: tissue-based; details: Macrophage, filed as activator; in short: as §8
[26] = biological target: Myeloid differentiation primary response protein MyD88 (Homo sapiens) (UniProt Q99836); assay: Activation of MyD88 dependent pathway in human THP-1 derived macrophages assessed as increase in TNF alpha secretion at 10 to 25 uM measured after 18 hrs by ELISA; details: Macrophage, filed as activator, dose 10-25 µM; in short: as §7
[27] = biological target: Myeloid differentiation primary response protein MyD88 (Homo sapiens) (UniProt Q99836); assay: Activation of MyD88 dependent pathway in human THP-1 derived macrophages assessed as increase in IL-6 secretion at 10 to 25 uM measured after 18 hrs by ELISA; details: Macrophage, filed as activator, dose 10-25 µM; in short: as §7
Macrophage [28] = assay: Activation of TRIF dependent pathway in human THP-1 derived macrophages assessed as increase in IFNbeta mRNA expression by measuring fold increase measured 2 hrs post treatment by real-time PCR relative to control; details: filed as activator

Sequence of Myeloid differentiation primary response protein MyD88 (Homo sapiens) (Q99836 whole entry, the tested form may be a part): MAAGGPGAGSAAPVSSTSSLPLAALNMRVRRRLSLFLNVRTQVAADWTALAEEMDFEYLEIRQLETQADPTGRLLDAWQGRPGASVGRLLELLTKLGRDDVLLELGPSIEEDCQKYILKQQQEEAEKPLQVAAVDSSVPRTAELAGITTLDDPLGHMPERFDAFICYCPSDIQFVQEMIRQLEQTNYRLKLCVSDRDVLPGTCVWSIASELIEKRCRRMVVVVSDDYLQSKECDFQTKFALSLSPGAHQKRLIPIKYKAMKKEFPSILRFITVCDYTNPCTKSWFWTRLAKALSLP
Sequence of Toll-like receptor 4 (Homo sapiens) (O00206 whole entry): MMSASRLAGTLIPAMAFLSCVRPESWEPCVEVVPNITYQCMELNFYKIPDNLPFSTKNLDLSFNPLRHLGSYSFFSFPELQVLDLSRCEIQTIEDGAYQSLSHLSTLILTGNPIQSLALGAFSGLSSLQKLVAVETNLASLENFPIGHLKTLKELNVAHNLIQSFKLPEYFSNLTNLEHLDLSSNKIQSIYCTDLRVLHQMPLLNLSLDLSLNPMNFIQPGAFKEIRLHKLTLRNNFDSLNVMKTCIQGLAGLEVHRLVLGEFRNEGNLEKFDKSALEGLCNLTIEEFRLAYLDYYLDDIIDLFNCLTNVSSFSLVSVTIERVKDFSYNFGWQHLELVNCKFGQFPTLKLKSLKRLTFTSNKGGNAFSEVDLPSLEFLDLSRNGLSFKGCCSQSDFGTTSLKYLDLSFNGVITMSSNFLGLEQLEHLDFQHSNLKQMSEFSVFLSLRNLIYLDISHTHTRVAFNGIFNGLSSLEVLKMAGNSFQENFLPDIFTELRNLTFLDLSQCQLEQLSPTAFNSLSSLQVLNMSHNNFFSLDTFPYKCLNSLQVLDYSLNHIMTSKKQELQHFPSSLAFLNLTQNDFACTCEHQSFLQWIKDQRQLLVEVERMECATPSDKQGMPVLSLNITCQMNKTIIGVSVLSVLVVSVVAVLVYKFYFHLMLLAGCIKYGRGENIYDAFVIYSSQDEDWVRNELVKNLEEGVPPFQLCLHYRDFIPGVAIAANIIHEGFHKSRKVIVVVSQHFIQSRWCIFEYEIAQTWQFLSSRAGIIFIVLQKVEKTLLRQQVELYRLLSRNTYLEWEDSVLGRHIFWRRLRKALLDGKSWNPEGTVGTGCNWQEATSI
Sequence of Nuclear factor NF-kappa-B complex (Homo sapiens) (P19838 whole entry, looked up): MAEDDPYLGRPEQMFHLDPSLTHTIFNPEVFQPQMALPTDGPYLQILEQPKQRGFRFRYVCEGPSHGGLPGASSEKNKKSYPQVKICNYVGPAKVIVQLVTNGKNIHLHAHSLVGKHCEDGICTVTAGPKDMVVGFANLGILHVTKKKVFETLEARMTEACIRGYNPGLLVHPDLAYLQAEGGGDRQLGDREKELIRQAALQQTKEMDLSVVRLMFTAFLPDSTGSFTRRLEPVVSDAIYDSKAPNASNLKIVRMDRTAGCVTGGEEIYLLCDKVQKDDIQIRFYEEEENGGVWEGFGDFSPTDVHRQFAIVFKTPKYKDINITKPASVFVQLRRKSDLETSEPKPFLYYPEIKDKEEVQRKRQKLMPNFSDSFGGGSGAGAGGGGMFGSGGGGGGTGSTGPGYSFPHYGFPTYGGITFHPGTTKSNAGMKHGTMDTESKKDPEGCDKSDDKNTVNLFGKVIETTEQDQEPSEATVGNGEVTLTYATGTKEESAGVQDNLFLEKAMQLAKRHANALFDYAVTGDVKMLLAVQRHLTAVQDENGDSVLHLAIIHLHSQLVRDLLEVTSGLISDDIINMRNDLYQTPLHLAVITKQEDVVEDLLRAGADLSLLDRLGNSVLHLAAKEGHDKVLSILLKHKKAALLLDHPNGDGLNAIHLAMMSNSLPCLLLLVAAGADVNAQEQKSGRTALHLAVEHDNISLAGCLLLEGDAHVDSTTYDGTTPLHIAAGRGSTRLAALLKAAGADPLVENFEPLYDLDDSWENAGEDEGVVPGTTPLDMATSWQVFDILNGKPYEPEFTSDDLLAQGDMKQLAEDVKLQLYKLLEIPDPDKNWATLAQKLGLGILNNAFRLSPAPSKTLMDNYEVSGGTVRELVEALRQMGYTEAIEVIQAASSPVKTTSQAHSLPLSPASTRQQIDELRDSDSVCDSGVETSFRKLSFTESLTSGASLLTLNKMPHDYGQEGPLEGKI
Sequence of Nuclear factor NF-kappa-B complex (Homo sapiens) (Q00653 whole entry, looked up): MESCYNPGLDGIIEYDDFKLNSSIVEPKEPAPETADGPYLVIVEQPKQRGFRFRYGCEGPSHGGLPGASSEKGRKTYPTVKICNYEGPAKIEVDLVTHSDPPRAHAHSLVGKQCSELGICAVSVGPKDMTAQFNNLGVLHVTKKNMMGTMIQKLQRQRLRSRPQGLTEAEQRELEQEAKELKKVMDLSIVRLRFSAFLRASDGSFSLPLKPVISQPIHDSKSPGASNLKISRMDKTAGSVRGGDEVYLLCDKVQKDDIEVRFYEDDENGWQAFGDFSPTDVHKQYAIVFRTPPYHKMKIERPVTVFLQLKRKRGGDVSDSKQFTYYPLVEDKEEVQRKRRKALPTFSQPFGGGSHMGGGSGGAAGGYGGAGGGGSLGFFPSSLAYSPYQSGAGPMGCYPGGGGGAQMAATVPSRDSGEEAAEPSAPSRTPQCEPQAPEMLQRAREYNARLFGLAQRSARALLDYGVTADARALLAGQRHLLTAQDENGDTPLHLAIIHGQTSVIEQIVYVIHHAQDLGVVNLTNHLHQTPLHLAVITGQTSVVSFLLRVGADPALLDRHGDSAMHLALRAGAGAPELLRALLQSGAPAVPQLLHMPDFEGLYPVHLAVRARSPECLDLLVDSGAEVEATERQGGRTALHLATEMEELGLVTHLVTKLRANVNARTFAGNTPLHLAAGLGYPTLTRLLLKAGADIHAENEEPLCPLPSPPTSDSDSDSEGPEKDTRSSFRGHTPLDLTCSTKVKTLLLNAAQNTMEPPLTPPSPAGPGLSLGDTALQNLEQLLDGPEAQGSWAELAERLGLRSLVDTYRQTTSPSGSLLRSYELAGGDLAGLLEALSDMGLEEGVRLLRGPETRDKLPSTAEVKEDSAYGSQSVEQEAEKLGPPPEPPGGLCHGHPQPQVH
Sequence of Nuclear factor NF-kappa-B complex (Homo sapiens) (Q04206 whole entry, looked up): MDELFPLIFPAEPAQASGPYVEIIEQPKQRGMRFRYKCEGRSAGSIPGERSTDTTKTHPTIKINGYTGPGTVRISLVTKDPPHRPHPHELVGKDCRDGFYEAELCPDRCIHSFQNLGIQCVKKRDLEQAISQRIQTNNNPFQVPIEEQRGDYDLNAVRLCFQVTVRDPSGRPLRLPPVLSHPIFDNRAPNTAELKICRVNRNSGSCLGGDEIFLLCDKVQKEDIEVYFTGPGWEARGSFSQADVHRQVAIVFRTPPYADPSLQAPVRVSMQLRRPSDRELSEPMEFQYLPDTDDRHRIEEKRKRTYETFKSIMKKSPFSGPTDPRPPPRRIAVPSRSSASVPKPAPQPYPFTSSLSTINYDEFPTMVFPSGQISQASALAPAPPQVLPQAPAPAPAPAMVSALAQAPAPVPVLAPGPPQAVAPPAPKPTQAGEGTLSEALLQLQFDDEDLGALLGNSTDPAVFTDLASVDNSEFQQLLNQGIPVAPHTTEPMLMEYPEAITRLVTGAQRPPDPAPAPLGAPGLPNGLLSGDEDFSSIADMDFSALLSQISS
Sequence of NACHT, LRR and PYD domains-containing protein 3 (Homo sapiens) (Q96P20 whole entry, the tested form may be a part): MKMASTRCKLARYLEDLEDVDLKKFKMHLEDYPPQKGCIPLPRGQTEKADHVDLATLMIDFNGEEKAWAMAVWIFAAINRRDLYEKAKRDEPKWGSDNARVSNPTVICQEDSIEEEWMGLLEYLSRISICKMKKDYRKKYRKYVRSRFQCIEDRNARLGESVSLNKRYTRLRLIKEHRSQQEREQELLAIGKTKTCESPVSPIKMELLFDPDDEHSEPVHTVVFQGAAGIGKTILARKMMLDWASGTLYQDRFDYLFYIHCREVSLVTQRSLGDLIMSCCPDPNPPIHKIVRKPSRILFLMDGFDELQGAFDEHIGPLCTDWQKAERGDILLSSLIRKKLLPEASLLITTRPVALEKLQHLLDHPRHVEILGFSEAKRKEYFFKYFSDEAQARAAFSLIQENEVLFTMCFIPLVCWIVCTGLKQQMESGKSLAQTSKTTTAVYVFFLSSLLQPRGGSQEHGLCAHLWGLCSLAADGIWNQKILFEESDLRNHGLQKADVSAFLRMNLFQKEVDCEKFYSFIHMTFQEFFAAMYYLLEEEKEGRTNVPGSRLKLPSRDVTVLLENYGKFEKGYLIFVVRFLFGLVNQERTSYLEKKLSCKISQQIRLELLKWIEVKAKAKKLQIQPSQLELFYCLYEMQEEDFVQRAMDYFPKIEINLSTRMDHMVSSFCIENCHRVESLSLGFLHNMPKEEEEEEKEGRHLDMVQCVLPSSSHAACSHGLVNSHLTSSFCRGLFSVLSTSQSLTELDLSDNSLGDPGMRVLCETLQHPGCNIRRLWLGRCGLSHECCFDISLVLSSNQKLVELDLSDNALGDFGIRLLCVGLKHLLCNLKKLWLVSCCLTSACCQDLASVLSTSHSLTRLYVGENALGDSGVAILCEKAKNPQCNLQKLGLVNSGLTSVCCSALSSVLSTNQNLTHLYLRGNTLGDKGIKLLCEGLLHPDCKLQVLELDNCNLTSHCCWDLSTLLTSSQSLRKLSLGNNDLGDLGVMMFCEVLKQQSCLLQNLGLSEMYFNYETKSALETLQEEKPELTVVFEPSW

Activity [3]	Ka [4]	Activity [5]	Activity [6]	Activity [8]	Kdiss [9]	Activity [13]	Rmax [17] [RU]	Activity [19]	Compound	Activity (Macrophage [1])	Activity (HEK-Blue hTLR4)	Activity [7]	Activity (Mus musculus [10])	Activity [12]	Activity (Mus musculus [14])	Activity (Macrophage [15])	Activity [20]	also measured
Active	3.84 10^3(1/Ms)	inactive	inactive	Dose-Dependent Effect	7.09 10^-4/s	inactive	8.15	Active	CCCCCCCCCCCCCC(=O)N[C@H]1[C@@H](OP(=O)([O-])[O-])O[C@H](CO)[C@@H](OC(=O)CCCCCCCCCCCCC)[C@@H]1OC(=O)CCCCCCCCCCCCC.[Na+].[Na+]	Active	Dose-Dependent Effect	Non-Toxic	Active	Non-Toxic	Active	inactive	Non-Toxic	Activity (Macrophage [2]): inactive; Activity (Macrophage [11]): inactive; Activity (Macrophage [16]): inactive; Activity [18]: Dose-Dependent Effect
Active	9.15 10^2/Ms	inactive	inactive	Dose-Dependent Effect	5.19 10^-4/s	inactive	29.1	Active	CCCCCCCCCCCC(=O)N[C@H]1[C@@H](OP(=O)([O-])[O-])O[C@H](CO)[C@@H](OC(=O)CCCCCCCCCCC)[C@@H]1OC(=O)CCCCCCCCCCC.[Na+].[Na+]	Active	Dose-Dependent Effect	Non-Toxic	Active	Non-Toxic	Active	Active	Non-Toxic	Activity (Macrophage [2]; filed as activator): Active; Activity [21]: Active; Activity [22]: Active; inhibition (Macrophage [23]): Dose-Dependent Effect; Activity (Macrophage [24]): Active; Activity [25]: Active; Activity (Macrophage [11]; filed as activator): Active; Activity [26]: Active; Activity [27]: Active; Activity (Macrophage [16]; filed as activator): Active; fold change (FC) (Macrophage [28]): 20
